Reference: PMC4021529 (British Journal of Cancer, 2014)
“And” between values parts separate entries of the source, which are not always exact repeats. Equal entries are not always repeated.

Test: Phase I 3+3 dose escalation: MTD and dose-limiting toxicities
Format: in vivo, human
Settings: for maximum tolerated dose (MTD): Asian patients
In short: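 Open-label 3+3 escalation run separately for each schedule. Test compound given as a 2-h IV infusion every 3 weeks: A on day 1 (100, 200, 250, 300 mg, up to 400), B on days 1 and 8 (50, 100, 150, 200 mg, up to 250). MTD was the highest dose with DLT in ≤1 of 6 patients in course 1. Graded by CTCAE v3.0. Up to 18 patients treated at the MTD.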

CC[C@@H]1C(=O)N(C)c2cnc(Nc3ccc(C(=O)N[C@H]4CC[C@H](N5CCN(CC6CC6)CC5)CC4)cc3OC)nc2N1C(C)C [volasertib]
time of occurrence of DLTs (both schedules): 8–15 treatment days
patients with DLTs during course 1 (expansion cohort schedule A, 300 mg): Four patients
patients with DLTs (expansion cohort schedule B, 150 mg): None
patients with thrombocytopenia (grade 4) as DLT in first course (schedule A, 300 mg (MTD)): Two patients
patients with a DLT related to neutropenia (schedule A, 300 mg (MTD), 17 patients): Four patients
DLTs during course 1 (schedule A, 300 mg (n=6), dose escalation): No DLTs
duration of febrile neutropenia reported as DLT (schedule A, 300 mg, two patients): 3 days and 4 days
patients with DLTs in first treatment course (schedule A, 350 mg (n=3)): All three patients
maximum tolerated dose (MTD) (schedule A: 2-h i.v. infusion day 1 every 3 weeks): 300 mg
DLTs of thrombocytopenia (grade 4) (schedule B): no DLTs
patients with DLTs in first treatment course (schedule B, 200 mg (n=3)): two out of three patients
maximum tolerated dose (MTD) (schedule B: 2-h i.v. infusion days 1 and 8 every 3 weeks): 150 mg
DLTs after intra-individual dose escalation from MTD to a higher dose (up to 350 mg (schedule A, 3 patients) and 200 mg (schedule B, 1 patient)): No DLTs
